The test system of assay [1] is orthotopic Lewis lung carcinoma. As to conditions: cited from earlier work.
The test system of assay [2] is A549-luc-c8 human lung adenocarcinoma cells. The assay is described as follows: MTT cytotoxicity assay. As to conditions: 48 h. Type of assay: cell-based. The method, boiled down: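 A549-luc-c8 luciferase-expressing cells grown in RPMI 1640 with 10% FBS and antibiotic at 37°C, 5% CO2. Seeded at 5,000 cells per 100 μL medium per well. Free parent drug, conjugate nanoparticles or blank nanoparticles added across a concentration series for 48 h at 37°C. MTT then added for 3 h, dye dissolved in DMSO, A570 read. IC50 taken from survival plots; blank-particle IC50 expressed at drug-equivalent dose.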
On the technique in general: Tetrazolium assays rely on reduction of a dye to a coloured formazan, in cell work by metabolically active cells.

For assay [3], the system named is tubulin. The assay is described as follows: Tubulin polymerization assay. Type of assay: biochemical. The method, boiled down: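 Kit-based assay: 3 mg/mL tubulin in 80 mM PIPES, pH 6.9, with glycerol, run at 37°C. Test compound at 10 and 34 μM, parent drug at 10 μM as positive control, plus untreated control. Polymerization followed as OD340, read once per minute for 60 min. Maximum rate (Vmax, mOD/min) and time to reach it taken from the curves.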

Each structure is given as a SMILES string. Like-named read-outs stand apart in the source and are kept apart here.

In the case of `N.N.[Cl][Pt][Cl]` [Cisplatin, cisplatin], the therapeutic effect result was “suppressed primary lung tumor growth and lymph node metastasis” in assay [1] (treatment starting on day 1); “failed to show any significant therapeutic effect” in assay [1] (treatment starting on day 10).

With `CC(=O)O[C@H]1C(=O)[C@@]2(C)[C@H]([C@H](OC(=O)c3ccccc3)[C@]3(O)C[C@H](OC(=O)[C@H](O)[C@@H](NC(=O)c4ccccc4)c4ccccc4)C(C)=C1C3(C)C)[C@]1(OC(C)=O)CO[C@@H]1C[C@@H]2O` [PX, paclitaxel], the IC50 (as a rule, the concentration needed to halve the response being measured) in assay [2] was found to be 5.3 ± 3.2 nM. Besides, the “Vmax (maximum rate of tubulin polymerization)” value in assay [3] (10 μM, 37°C, 3 mg/mL tubulin) amounted to 29.0±0.0 mOD/min. Further, the “time at which Vmax was reached” value in assay [3] (60 minute time course) was in the range of 0 to 3 min.

The record behind these values is publication PMC4124067 (International Journal of Nanomedicine, 2014).
